Experimental data published in ChEMBL document CHEMBL4184148 (Bioorg Med Chem Lett, 2017).

Key:
[1] = target: Microtubule-associated serine/threonine-protein kinase 1 (Homo sapiens) (UniProt Q9Y2H9); test: Binding affinity to wild-type human partial length MAST1 (S346 to V730 residues) expressed in HEK293 cells at 1 uM by Kinomescan method relative to control; format: cell-based
[2] = test system: Epidermal growth factor receptor (Homo sapiens), P00533 [L861Q]; test: Binding affinity to human partial length EGFR L861Q mutant (R669 to V1011 residues) expressed in Escherichia coli BL21 at 1 uM by Kinomescan method relative to control
[3] = target: Serine/threonine-protein kinase ULK2 (Homo sapiens) (UniProt Q8IYT8); test: Binding affinity to wild-type human partial length ULK2 (M1 to S301 residues) expressed in HEK293 cells at 1 uM by Kinomescan method relative to control; format: cell-based
Sequence of Serine/threonine-protein kinase ULK2 (Homo sapiens) (Q8IYT8 whole entry, the tested form may be a part): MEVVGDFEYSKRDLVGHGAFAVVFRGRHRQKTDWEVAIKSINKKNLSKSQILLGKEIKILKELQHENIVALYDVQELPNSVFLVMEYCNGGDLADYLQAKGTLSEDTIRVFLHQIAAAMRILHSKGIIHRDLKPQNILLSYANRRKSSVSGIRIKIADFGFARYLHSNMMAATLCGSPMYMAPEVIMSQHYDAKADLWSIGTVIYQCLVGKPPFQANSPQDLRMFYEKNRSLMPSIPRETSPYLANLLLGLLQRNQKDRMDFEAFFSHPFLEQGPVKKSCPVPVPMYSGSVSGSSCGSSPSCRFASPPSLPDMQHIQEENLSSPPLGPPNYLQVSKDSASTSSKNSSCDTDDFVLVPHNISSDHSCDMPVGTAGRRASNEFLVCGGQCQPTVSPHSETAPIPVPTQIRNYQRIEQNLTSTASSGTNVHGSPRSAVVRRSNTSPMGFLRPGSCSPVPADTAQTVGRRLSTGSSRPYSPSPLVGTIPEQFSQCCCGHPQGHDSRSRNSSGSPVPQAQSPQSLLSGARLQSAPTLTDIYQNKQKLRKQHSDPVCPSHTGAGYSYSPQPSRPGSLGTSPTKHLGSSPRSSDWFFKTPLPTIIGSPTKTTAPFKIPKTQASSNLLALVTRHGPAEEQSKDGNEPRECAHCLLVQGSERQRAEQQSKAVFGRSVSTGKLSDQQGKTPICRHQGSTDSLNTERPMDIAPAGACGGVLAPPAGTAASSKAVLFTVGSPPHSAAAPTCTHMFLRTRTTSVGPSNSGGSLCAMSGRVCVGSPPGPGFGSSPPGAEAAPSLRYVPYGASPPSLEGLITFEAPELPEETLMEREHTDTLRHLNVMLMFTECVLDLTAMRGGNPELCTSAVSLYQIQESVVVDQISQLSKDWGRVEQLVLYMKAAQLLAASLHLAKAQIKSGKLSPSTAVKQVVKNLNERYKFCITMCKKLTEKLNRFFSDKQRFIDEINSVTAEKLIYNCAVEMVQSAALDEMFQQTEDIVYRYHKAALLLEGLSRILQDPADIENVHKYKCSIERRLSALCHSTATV

[4] = target: Protein-tyrosine kinase 2-beta (Homo sapiens) (UniProt Q14289); test: Binding affinity to wild-type human full length PYK2 (M1 to E967 residues) expressed in Escherichia coli BL21 at 1 uM by Kinomescan method relative to control
Outline: (§1)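 Kinome-wide competition binding panel run by an outside provider, with each compound tested at a single concentration. Activity is read against the kinase panel.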

PC-3 = test: Cytotoxicity against human PC3 cells assessed as reduction in cell viability up to 33.3 uM after 72 hrs by CellTiter-Glo assay relative to control; format: functional
[5] = target: RAF proto-oncogene serine/threonine-protein kinase (Homo sapiens) (UniProt P04049); test: Binding affinity to wild-type human partial length RAF1 (I330 to T640 residues) expressed in Escherichia coli BL21 at 1 uM by Kinomescan method relative to control
Sequence of RAF proto-oncogene serine/threonine-protein kinase (Homo sapiens) (P04049 whole entry, the tested form may be a part): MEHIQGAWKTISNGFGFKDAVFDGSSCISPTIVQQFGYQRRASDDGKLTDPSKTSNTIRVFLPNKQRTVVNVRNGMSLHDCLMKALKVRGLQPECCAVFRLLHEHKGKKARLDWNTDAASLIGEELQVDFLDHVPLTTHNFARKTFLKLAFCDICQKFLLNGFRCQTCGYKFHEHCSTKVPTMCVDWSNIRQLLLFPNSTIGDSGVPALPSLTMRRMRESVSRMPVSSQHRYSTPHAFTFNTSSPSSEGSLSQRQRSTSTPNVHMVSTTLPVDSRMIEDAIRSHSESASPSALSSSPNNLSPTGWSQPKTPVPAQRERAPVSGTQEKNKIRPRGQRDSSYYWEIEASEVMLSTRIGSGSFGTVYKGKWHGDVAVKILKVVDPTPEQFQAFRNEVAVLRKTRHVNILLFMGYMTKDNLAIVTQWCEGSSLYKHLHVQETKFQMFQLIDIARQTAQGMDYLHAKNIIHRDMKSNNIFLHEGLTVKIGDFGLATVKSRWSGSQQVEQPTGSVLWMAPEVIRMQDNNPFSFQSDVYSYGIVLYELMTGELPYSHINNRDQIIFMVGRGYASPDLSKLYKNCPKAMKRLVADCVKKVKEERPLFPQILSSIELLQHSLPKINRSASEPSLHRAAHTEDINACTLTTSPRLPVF

[6] = target: Fibroblast growth factor receptor 4 (Homo sapiens) (UniProt P22455); test: Binding affinity to wild-type human partial length FGFR4 (G402 to E713 residues) expressed in Escherichia coli BL21 at 1 uM by Kinomescan method relative to control
Sequence of Fibroblast growth factor receptor 4 (Homo sapiens) (P22455 22-802 limits assumed): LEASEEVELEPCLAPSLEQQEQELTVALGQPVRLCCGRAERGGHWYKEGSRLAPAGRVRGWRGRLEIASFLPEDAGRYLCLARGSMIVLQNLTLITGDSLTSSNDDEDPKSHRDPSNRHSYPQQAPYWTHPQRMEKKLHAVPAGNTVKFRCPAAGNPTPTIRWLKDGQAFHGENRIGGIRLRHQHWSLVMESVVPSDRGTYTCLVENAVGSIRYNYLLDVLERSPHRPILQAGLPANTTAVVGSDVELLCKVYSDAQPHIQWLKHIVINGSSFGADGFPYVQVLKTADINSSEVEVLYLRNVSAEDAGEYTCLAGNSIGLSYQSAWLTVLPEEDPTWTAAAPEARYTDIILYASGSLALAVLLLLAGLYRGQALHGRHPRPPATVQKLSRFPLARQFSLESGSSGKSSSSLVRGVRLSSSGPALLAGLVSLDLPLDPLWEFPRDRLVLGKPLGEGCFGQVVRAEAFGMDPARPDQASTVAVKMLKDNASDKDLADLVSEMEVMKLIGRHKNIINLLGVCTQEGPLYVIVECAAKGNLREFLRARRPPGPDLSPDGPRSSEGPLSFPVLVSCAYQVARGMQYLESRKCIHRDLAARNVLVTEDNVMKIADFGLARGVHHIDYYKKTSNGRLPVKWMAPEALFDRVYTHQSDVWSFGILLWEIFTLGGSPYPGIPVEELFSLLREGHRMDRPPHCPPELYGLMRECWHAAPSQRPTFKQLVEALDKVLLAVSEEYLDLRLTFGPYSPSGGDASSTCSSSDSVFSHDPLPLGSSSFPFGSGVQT

[7] = target: Platelet-derived growth factor receptor beta (Homo sapiens) (UniProt P09619); test: Binding affinity to wild-type human partial length PDGFRB (V582 to Y1009 residues) expressed in Escherichia coli BL21 at 1 uM by Kinomescan method relative to control
[8] = test system: Receptor-type tyrosine-protein kinase FLT3 (Homo sapiens), P36888 [UNDEFINED MUTATION]; test: Binding affinity to human partial length FLT3 ITD/F691L double mutant expressed in Escherichia coli BL21 at 1 uM by Kinomescan method relative to control
Sequence of Receptor-type tyrosine-protein kinase FLT3 (Homo sapiens), P36888 [UNDEFINED MUTATION] (P36888 whole entry, looked up, stated change not applied): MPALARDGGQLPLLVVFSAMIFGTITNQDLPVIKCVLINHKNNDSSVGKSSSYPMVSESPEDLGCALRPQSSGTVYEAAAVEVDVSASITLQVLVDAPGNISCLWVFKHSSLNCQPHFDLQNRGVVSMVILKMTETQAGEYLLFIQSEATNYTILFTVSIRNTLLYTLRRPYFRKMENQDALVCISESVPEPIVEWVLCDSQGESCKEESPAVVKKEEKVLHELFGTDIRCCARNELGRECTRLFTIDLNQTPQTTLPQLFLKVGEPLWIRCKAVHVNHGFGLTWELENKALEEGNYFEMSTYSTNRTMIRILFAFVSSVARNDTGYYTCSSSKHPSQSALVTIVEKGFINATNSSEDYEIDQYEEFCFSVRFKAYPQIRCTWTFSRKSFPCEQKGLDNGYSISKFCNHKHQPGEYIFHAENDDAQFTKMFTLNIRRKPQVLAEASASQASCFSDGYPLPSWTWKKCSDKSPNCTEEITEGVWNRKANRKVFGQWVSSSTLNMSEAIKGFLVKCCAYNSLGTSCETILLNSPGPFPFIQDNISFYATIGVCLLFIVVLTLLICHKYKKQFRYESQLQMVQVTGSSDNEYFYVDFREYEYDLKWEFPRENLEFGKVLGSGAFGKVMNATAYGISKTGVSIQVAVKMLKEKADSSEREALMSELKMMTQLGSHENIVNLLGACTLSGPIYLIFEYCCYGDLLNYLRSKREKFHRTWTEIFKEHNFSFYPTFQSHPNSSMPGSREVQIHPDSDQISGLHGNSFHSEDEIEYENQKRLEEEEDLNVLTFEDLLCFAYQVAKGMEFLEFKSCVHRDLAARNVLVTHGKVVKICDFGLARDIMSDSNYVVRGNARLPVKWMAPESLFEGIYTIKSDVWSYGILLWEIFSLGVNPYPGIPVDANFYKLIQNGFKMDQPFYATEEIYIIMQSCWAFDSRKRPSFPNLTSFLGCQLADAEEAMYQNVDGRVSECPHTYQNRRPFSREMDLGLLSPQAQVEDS

HCT-116 [9] = test: Cytotoxicity against human HCT116 cells assessed as reduction in cell viability up to 33.3 uM after 72 hrs by CellTiter-Glo assay relative to control; format: functional
HCT-116 [10] = test: Cytotoxicity against human HCT116 cells assessed as reduction in cell viability after 72 hrs by CellTiter-Glo assay; format: functional, cell-based; conditions: HCT-116, 72 h
Outline: (§2)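 Cells were treated across a dose-response range for 72 h, and viability was read by CellTiter-Glo luminescence. Measurements were made in triplicate and reported with standard error.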

[11] = target: Calcium/calmodulin-dependent protein kinase type 1G (Homo sapiens) (UniProt Q96NX5); test: Binding affinity to wild-type human partial length CAMK1G (M1 to A342 residues) expressed in Escherichia coli BL21 at 1 uM by Kinomescan method relative to control
Sequence of Calcium/calmodulin-dependent protein kinase type 1G (Homo sapiens) (Q96NX5 whole entry, the tested form may be a part): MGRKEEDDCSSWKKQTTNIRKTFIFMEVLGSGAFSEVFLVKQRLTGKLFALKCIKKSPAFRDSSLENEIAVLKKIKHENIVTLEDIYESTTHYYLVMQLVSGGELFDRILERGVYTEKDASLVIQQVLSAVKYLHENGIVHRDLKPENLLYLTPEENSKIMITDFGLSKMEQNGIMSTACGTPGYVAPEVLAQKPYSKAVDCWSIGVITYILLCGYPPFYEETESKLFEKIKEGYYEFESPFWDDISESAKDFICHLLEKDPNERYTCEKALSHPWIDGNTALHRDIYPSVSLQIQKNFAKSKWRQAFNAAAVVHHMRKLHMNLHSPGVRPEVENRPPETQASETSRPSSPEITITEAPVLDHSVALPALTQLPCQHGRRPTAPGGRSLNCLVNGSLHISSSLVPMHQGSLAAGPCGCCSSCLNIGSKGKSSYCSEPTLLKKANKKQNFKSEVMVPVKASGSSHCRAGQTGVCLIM

[12] = target: Serine/threonine-protein kinase LATS1 (Homo sapiens) (UniProt O95835); test: Binding affinity to wild-type human partial length LATS1 (Q678 to V1130 residues) expressed in Escherichia coli BL21 at 1 uM by Kinomescan method relative to control
[13] = target: Phosphorylase b kinase gamma catalytic chain, skeletal muscle/heart isoform (Homo sapiens) (UniProt Q16816); test: Binding affinity to wild-type human full length PHKG1 (M1 to Y387 residues) expressed in Escherichia coli BL21 at 1 uM by Kinomescan method relative to control; outline: as §1
Sequence of Phosphorylase b kinase gamma catalytic chain, skeletal muscle/heart isoform (Homo sapiens) (Q16816 whole entry, looked up, the tested form may be a part, canonical isoform): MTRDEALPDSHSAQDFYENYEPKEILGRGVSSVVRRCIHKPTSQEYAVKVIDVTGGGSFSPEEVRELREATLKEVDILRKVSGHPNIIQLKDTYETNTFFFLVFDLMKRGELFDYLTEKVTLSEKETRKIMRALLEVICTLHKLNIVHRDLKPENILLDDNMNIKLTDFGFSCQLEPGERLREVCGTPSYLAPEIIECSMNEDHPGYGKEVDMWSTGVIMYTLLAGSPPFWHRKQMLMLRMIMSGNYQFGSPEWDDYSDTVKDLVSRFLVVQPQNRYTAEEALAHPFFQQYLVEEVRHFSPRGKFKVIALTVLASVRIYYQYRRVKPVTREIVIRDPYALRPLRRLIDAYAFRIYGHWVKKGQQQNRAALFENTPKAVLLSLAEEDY

[14] = target: Cyclin-dependent kinase-like 2 (Homo sapiens) (UniProt Q92772); test: Binding affinity to wild-type human partial length CDKL2 (M1 to D327 residues) expressed in Escherichia coli BL21 at 1 uM by Kinomescan method relative to control
Sequence of Cyclin-dependent kinase-like 2 (Homo sapiens) (Q92772 whole entry, the tested form may be a part): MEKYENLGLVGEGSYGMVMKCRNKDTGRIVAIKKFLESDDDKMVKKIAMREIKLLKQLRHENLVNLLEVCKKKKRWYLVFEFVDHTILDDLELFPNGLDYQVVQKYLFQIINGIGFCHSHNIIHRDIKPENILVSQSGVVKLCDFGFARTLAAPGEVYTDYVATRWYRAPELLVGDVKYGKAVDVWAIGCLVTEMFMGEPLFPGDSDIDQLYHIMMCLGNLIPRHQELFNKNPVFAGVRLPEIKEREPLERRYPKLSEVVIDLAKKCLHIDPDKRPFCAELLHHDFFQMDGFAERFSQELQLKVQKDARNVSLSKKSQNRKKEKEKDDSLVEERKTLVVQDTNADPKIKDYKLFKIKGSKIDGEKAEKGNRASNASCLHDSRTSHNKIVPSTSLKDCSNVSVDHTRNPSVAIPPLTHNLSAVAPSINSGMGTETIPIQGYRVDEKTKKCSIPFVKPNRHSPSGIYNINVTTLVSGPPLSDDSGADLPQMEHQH

HEK293 = test: Cytotoxicity against human HEK293 cells assessed as reduction in cell viability after 72 hrs by CellTiter-Glo assay; format: cell-based; conditions: HEK293, 72 h; outline: as §2

SMILES	Activity [1] [%]	Activity [2] [%]	Activity [3] [%]	Activity [4] [%]	Activity (PC-3) [%]	Activity [5] [%]	Activity [6] [%]	Activity [7] [%]	Activity [8] [%]	Activity (HCT-116 [9]) [%]	IC50 (HCT-116 [10]) [nM]	Activity [11] [%]	Activity [12] [%]	Activity [13] [%]	Activity [14] [%]	IC50 (HEK293) [nM]
C=CC(=O)Nc1ccc(C(=O)Nc2ccc(Nc3ncc4c(n3)N(C)c3ccc(C)cc3C(=O)N4C)cc2)cc1	90	79	94	97	50	88	74	94	100	50	845	100	99	99	86	–
CCC(=O)Nc1ccc(C(=O)Nc2ccc(Nc3ncc4c(n3)N(C)c3ccc(C)cc3C(=O)N4C)cc2)cc1	80	97	82	95	–	96	97	84	68	–	–	100	100	88	100	100
